Results: ChEMBL document CHEMBL4689842, “EUbOPEN Chemogenomics Library wave 1” (2021)
Where “and” joins values, the source holds several entries; their conditions need not be identical. Equal entries are not always repeated.

System: Fibroblast
Test: Multiplex assay against human fibroblast
Assay type: toxicity, cell-based
Procedure, shortened: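 Cells were classed with CellPathfinder machine-learning gating, first as Hoechst high-intensity objects or normal cells, then (normal cells) as healthy, pyknosed or fragmented nuclei, and finally (pyknosed cells) as mitotic or apoptotic. Staining of live cells at seeding used Hoechst33342, BioTracker Green Microtubule Cytoskeleton Dye, MitoTracker Red and Annexin V Alexa Fluor 680, with imaging on a CQ1 microscope at 37°C and 5% CO2 after compound addition. Tubulin, mitochondrial-mass and membrane-permeability phenotypes are per cents of healthy-nucleus cells.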

[1] = 12 h, 1 µM, compound concentration 1 uM, replicate 1
[2] = 12 h, 1 µM, compound concentration 1 uM, replicate 2
[3] = 24 h, 1 µM, compound concentration 1 uM, replicate 1
[4] = 24 h, 1 µM, compound concentration 1 uM, replicate 2
[5] = 12 h, 10 µM, compound concentration 10 uM, replicate 1
[6] = 12 h, 10 µM, compound concentration 10 uM, replicate 2
[7] = 24 h, 10 µM, compound concentration 10 uM, replicate 1
[8] = 24 h, 10 µM, compound concentration 10 uM, replicate 2

SMILES: CN1CCN(Cc2cc(NC(=O)c3ccc4c(c3)CN(c3ccccc3)CC4)cc(C(F)(F)F)c2)CC1
- Population Apoptotic (%) [1]: 72% and 64%
- Population Fragmented Nuclei (%) [1]: 42% and 27%
- Population Healthy Nuclei (%) [1]: 43% and 53%
- Population Hoechst High Intensity Objects (%) [1]: 27% and 18%
- Population Membrane Permeable-Phenotype (%) [1]: 4% and 12%
- Population Mitochondria Different-Phenotype (%) [1]: 6% and 7%
- Population Mitotic Cells (%) [1]: 27% and 35%
- Population Normal (%) [1]: 72% and 81%
- Population Pyknosed Nuclei (%) [1]: 14% and 19%
- Population Tubulin-Different-Phenotype (%) [1]: 30% and 14%
- Total Cell Count [1]: 315 and 180
- Population Apoptotic (%) [2]: 75% and 40%
- Population Fragmented Nuclei (%) [2]: 55% and 53%
- Population Healthy Nuclei (%) [2]: 37% and 39%
- Population Hoechst High Intensity Objects (%) [2]: 36% and 35%
- Population Mitochondria Different-Phenotype (%) [2]: 13% and 31%
- Population Mitotic Cells (%) [2]: 25% and 60%
- Population Normal (%) [2]: 63% and 64%
- Population Pyknosed Nuclei (%) [2]: 6%
- Total Cell Count [2]: 92 and 114
- Population Apoptotic (%) [3]: 74% and 57%
- Population Fragmented Nuclei (%) [3]: 33% and 27%
- Population Healthy Nuclei (%) [3]: 52% and 58%
- Population Hoechst High Intensity Objects (%) [3]: 41% and 15%
- Population Membrane Permeable-Phenotype (%) [3]: 6% and 4%
- Population Mitochondria Different-Phenotype (%) [3]: 25% and 10%
- Population Mitotic Cells (%) [3]: 25% and 42%
- Population Normal (%) [3]: 58% and 84%
- Population Pyknosed Nuclei (%) [3]: 14% and 13%
- Total Cell Count [3]: 365 and 178
- Population Apoptotic (%) [4]: 100% and 40%
- Population Fragmented Nuclei (%) [4]: 57% and 61%
- Population Healthy Nuclei (%) [4]: 33% and 32%
- Population Hoechst High Intensity Objects (%) [4]: 39% and 37%
- Population Membrane Permeable-Phenotype (%) [4]: 21% and 12%
- Population Mitochondria Different-Phenotype (%) [4]: 15% and 16%
- Population Normal (%) [4]: 60% and 62%
- Population Pyknosed Nuclei (%) [4]: 8% and 6%
- Population Tubulin-Different-Phenotype (%) [4]: 21% and 48%
- Total Cell Count [4]: 93 and 124

SMILES: CNC(=O)Nc1ccc2c(c1)[C@@]1(CC2)OC(=O)N(CC(=O)N(Cc2ccc(F)cc2)[C@@H](C)C(F)(F)F)C1=O [A-486]
- Population Apoptotic (%) [1]: 68%
- Population Fragmented Nuclei (%) [1]: 21%
- Population Healthy Nuclei (%) [1]: 60%
- Population Hoechst High Intensity Objects (%) [1]: 9%
- Population Membrane Permeable-Phenotype (%) [1]: 31%
- Population Mitochondria Different-Phenotype (%) [1]: 4%
- Population Mitotic Cells (%) [1]: 31%
- Population Normal (%) [1]: 90%
- Population Pyknosed Nuclei (%) [1]: 18%
- Population Tubulin-Different-Phenotype (%) [1]: 55%
- Total Cell Count [1]: 291
- Population Apoptotic (%) [2]: 75%
- Population Fragmented Nuclei (%) [2]: 57%
- Population Healthy Nuclei (%) [2]: 21%
- Population Hoechst High Intensity Objects (%) [2]: 34%
- Population Membrane Permeable-Phenotype (%) [2]: 41%
- Population Mitochondria Different-Phenotype (%) [2]: 8%
- Population Mitotic Cells (%) [2]: 25%
- Population Normal (%) [2]: 65%
- Population Pyknosed Nuclei (%) [2]: 21%
- Population Tubulin-Different-Phenotype (%) [2]: 91%
- Total Cell Count [2]: 87
- Population Apoptotic (%) [5]: 55%
- Population Fragmented Nuclei (%) [5]: 24%
- Population Healthy Nuclei (%) [5]: 61%
- Population Hoechst High Intensity Objects (%) [5]: 14%
- Population Membrane Permeable-Phenotype (%) [5]: 7%
- Population Mitochondria Different-Phenotype (%) [5]: 5%
- Population Mitotic Cells (%) [5]: 45%
- Population Normal (%) [5]: 85%
- Population Pyknosed Nuclei (%) [5]: 14%
- Population Tubulin-Different-Phenotype (%) [5]: 7%
- Total Cell Count [5]: 160
- Population Apoptotic (%) [6]: 33%
- Population Fragmented Nuclei (%) [6]: 57%
- Population Healthy Nuclei (%) [6]: 37%
- Population Hoechst High Intensity Objects (%) [6]: 29%
- Population Membrane Permeable-Phenotype (%) [6]: 15%
- Population Mitochondria Different-Phenotype (%) [6]: 10%
- Population Mitotic Cells (%) [6]: 66%
- Population Normal (%) [6]: 70%
- Population Pyknosed Nuclei (%) [6]: 5%
- Population Tubulin-Different-Phenotype (%) [6]: 45%
- Total Cell Count [6]: 77
- Population Apoptotic (%) [3]: 56%
- Population Fragmented Nuclei (%) [3]: 23%
- Population Healthy Nuclei (%) [3]: 59%
- Population Hoechst High Intensity Objects (%) [3]: 14%
- Population Membrane Permeable-Phenotype (%) [3]: 17%
- Population Mitochondria Different-Phenotype (%) [3]: 6%
- Population Mitotic Cells (%) [3]: 43%
- Population Normal (%) [3]: 85%
- Population Pyknosed Nuclei (%) [3]: 17%
- Population Tubulin-Different-Phenotype (%) [3]: 46%
- Total Cell Count [3]: 300
- Population Apoptotic (%) [4]: 71%
- Population Fragmented Nuclei (%) [4]: 63%
- Population Healthy Nuclei (%) [4]: 23%
- Population Hoechst High Intensity Objects (%) [4]: 33%
- Population Membrane Permeable-Phenotype (%) [4]: 50%
- Population Mitochondria Different-Phenotype (%) [4]: 16%
- Population Mitotic Cells (%) [4]: 28%
- Population Normal (%) [4]: 66%
- Population Pyknosed Nuclei (%) [4]: 13%
- Population Tubulin-Different-Phenotype (%) [4]: 66%
- Total Cell Count [4]: 78
- Population Apoptotic (%) [7]: 60%
- Population Fragmented Nuclei (%) [7]: 30%
- Population Healthy Nuclei (%) [7]: 53%
- Population Hoechst High Intensity Objects (%) [7]: 14%
- Population Membrane Permeable-Phenotype (%) [7]: 12%
- Population Mitochondria Different-Phenotype (%) [7]: 1%
- Population Mitotic Cells (%) [7]: 39%
- Population Normal (%) [7]: 85%
- Population Pyknosed Nuclei (%) [7]: 15%
- Population Tubulin-Different-Phenotype (%) [7]: 8%
- Total Cell Count [7]: 177
- Population Apoptotic (%) [8]: 100%
- Population Fragmented Nuclei (%) [8]: 56%
- Population Healthy Nuclei (%) [8]: 40%
- Population Hoechst High Intensity Objects (%) [8]: 38%
- Population Membrane Permeable-Phenotype (%) [8]: 25%
- Population Mitochondria Different-Phenotype (%) [8]: 0%
- Population Mitotic Cells (%) [8]: 0%
- Population Normal (%) [8]: 61%
- Population Pyknosed Nuclei (%) [8]: 4%
- Population Tubulin-Different-Phenotype (%) [8]: 10%
- Total Cell Count [8]: 81
